ChEMBL document CHEMBL1126893, “Synthesis and CLOGP correlation of imidooxy anticonvulsants” (J Med Chem, 1993)
Activity calls are given as the source filed them.

How the values were obtained:
[1] = system: Mus musculus; assay: Elevation of threshold for electroshock induced seizures in mice was measured by po administration after 0.5 hr at the dose of 400 mg/kg; 2/5; assay type: functional
Procedure, shortened: (§1)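 Maximal electroshock test in male CF1 mice (23-34 g). Compound given as a 0.5% methylcellulose suspension ip or po, with testing at 0.5 h after several doses. Endpoint is protection from tonic hind limb extension.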

[2] = species: Mus musculus; assay: TID20 was measured by MES test in mice; assay type: functional
Procedure, shortened: (§2)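 Elevation of maximal (tonic extension) electroshock seizure threshold in male CF1 mice (23-34 g). Compound given ip as a 0.5% methylcellulose suspension at 60, 80 and 90 mg/kg, with testing at 0.5 h. Read-out is % elevation of threshold. TID20 is the dose raising the threshold by 20%.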

[3] = species: Mus musculus; assay: Time of peak effect of toxicity of compound was measured by MES test in mice; assay type: functional
Procedure, shortened: (§3)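 Phase II quantification in mice after ip dosing. ED50 (scMet or MES) measured at the time of peak effect. TD50 (rotorod neurologic deficit) measured at the time of peak neurologic deficit. Medians and 95% confidence limits by the Litchfield-Wilcoxon method. Protective index = TD50/ED50. Time of peak effect determined in the MES or scMet test.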

[4] = species: Mus musculus; assay: ED50 value of compound was expressed as dose protecting 50% of mice from tonic hind limb extension; assay type: functional; details: Hindlimb; procedure, shortened: as §1
[5] = system: Mus musculus; assay: Effective dose was measured in mouse by maximal electroshock method by ip administration; 100-122; assay type: functional; procedure, shortened: as §3
[6] = system: Mus musculus; assay: Elevation of threshold for electroshock induced seizures in mice was measured by ip administration after 0.5 hr at the dose of 80 mg /kg; assay type: functional; procedure, shortened: as §2
[7] = system: Mus musculus; assay: Elevation of threshold for electroshock induced seizures in mice was measured by ip administration after 0.5 hr at the dose of 90 mg/kg; assay type: functional; details: route intraperitoneal; procedure, shortened: as §2
[8] = system: Mus musculus; assay: Elevation of threshold for electroshock induced seizures in mice was measured by po administration after 0.5 hr at the dose of 200 mg/kg; 1/8; assay type: functional; procedure, shortened: as §1
[9] = system: Mus musculus; assay: Elevation of threshold for electroshock induced seizures in mice was measured by po administration after 0.5 hr at the dose of 300 mg/kg; 2/8; assay type: functional; procedure, shortened: as §1
[10] = species: Mus musculus; assay: Time of peak effect of activity of compound was measured by MES test in mice; assay type: functional; procedure, shortened: as §3
[11] = system: Mus musculus; assay: Elevation of threshold for electroshock induced seizures in mice was measured by ip administration after 0.5 hr at the dose of 60 mg /kg; assay type: functional; procedure, shortened: as §2
[12] = species: Mus musculus; assay: Protective index (TD50/ED50) value in MES test in mice; assay type: functional
[13] = system: Mus musculus; assay: Anticonvulsant activity was measured by maximal electroshock test on mice at 4 hr at the dose of 300 mg/kg; number of animals protected/number of animals tested, 0/1; assay type: functional
[14] = system: Mus musculus; assay: Anticonvulsant activity was measured by maximal electroshock test on mice at 0.50 hr at the dose of 50 mg/kg; number of animals protected/number of animals tested, 0/4; assay type: functional
[15] = system: Mus musculus; assay: Anticonvulsant activity was measured by rotarod toxicity teston mice at 0.25 hr at the dose of 50 mg/kg; number of animals protected/number of animals tested, 0/4; assay type: functional
[16] = system: Mus musculus; assay: Anticonvulsant activity was measured by rotarod toxicity test on mice at 2 hr at the dose of 50 mg/kg; number of animals protected/number of animals tested, 0/4; assay type: functional
[17] = system: Mus musculus; assay: Anticonvulsant activity was measured by rotarod toxicity test on mice at 30 min at the dose of 300 mg/kg; number of animals protected/number of animals tested, 0/4; assay type: functional
[18] = system: Mus musculus; assay: Anticonvulsant activity was measured by maximal electroshock test on mice at 30 min at the dose of 300 mg/kg; number of animals protected/number of animals tested, 1/1; assay type: functional
[19] = system: Mus musculus; assay: Anticonvulsant activity was measured by rotarod toxicity test on mice at 4 hr at the dose of 50 mg/kg; number of animals protected/number of animals tested, number of animals protected/number of animals tested, 0/4; assay type: functional
[20] = system: Mus musculus; assay: Anticonvulsant activity was measured by rotarod toxicity teston mice at 0.50 hr at the dose of 50 mg/kg; number of animals protected/number of animals tested, 0/4; assay type: functional
[21] = system: Mus musculus; assay: Anticonvulsant activity was measured by subcutaneous pentylenetetrazole test on mice at 30 min at the dose of 100 mg/kg; number of animals protected/number of animals tested, 2/5; assay type: functional
[22] = system: Mus musculus; assay: Anticonvulsant activity was measured by maximal electroshock test on mice at 4 hr at the dose of 100 mg/kg; number of animals protected/number of animals tested, 0/3; assay type: functional
[23] = system: Mus musculus; assay: Anticonvulsant activity was measured by subcutaneous pentylenetetrazole test on mice at 30 min at the dose of 300 mg/kg; number of animals protected/number of animals tested, 5/5; assay type: functional
[24] = system: Mus musculus; assay: Anticonvulsant activity was measured by maximal electroshock test on mice at 2 hr at the dose of 50 mg/kg; number of animals protected/number of animals tested, 2/4; assay type: functional
[25] = system: Mus musculus; assay: Anticonvulsant activity was measured by subcutaneous pentylenetetrazole test on mice at 4 hr at the dose of 100 mg/kg; number of animals protected/number of animals tested, 0/1; assay type: functional
[26] = system: Mus musculus; assay: Anticonvulsant activity was measured by subcutaneous pentylenetetrazole test on mice at 4 h at the dose of 300 mg/kg; number of animals protected/number of animals tested, 0/1; assay type: functional
[27] = system: Mus musculus; assay: Anticonvulsant activity was measured by maximal electroshock test on mice at 0.25 hr at the dose of 50 mg/kg; number of animals protected/number of animals tested, 0/4; assay type: functional
[28] = system: Mus musculus; assay: Anticonvulsant activity was measured by maximal electroshock test on mice at 4 hr at the dose of 50 mg/kg; number of animals protected/number of animals tested, 0/4; assay type: functional
[29] = system: Mus musculus; assay: Anticonvulsant activity was measured by maximal electroshock test on mice at 30 min at the dose of 100 mg/kg; number of animals protected/number of animals tested, 1/3; assay type: functional
[30] = system: Mus musculus; assay: Anticonvulsant activity was measured by rotarod toxicity test on mice at 4 hr at the dose of 100 mg/kg; number of animals protected/number of animals tested, 0/4; assay type: functional
[31] = system: Mus musculus; assay: Anticonvulsant activity was measured by rotarod toxicity test on mice at 4 h at the dose of 300 mg/kg; number of animals protected/number of animals tested, 0/2; assay type: functional
[32] = system: Mus musculus; assay: Anticonvulsant activity was measured by rotarod toxicity test on mice at 30 min at the dose of 100 mg/kg; number of animals protected/number of animals tested, 0/8; assay type: functional
[33] = system: Mus musculus; assay: Time of peak effect of toxicity of compound was measured by both MES and sc Met test in mice; assay type: functional; procedure, shortened: as §3
[34] = system: Rattus norvegicus; assay: Effective dose was measured in rat by subcutaneous pentylenetetrazole method by ip administration; NE= Not effective; assay type: functional, organism-based
[35] = system: Mus musculus; assay: Time of peak effect of activity of compound was measured by both MES and sc Met test in mice; assay type: functional; procedure, shortened: as §3

Compound: O=C1CC2(CCCC2)C(=O)N1OCc1ccccc1
- No. of mice protected/tested [1]: 2
- TID20 [2]: 71 mg/kg
- TPE [3]: 4 toxicity
- ED50 [4]: 494 mg/kg
- ED50 [5]: 111 mg/kg
- Elevation of threshold [6]: 26%
- Elevation of threshold [7]: 28%
- No. of mice protected/tested [8]: 1
- No. of mice protected/tested [9]: 2
- TPE [10]: 0.25
- Elevation of threshold [11]: 14%
- PI [12]: >4.5

Compound: O=C1CC2(CCCC2)C(=O)N1OCc1ccccc1C(F)(F)F
- Ratio [13]: 0
- Ratio [14]: 0
- Ratio [15]: 0
- Ratio [16]: 0
- Ratio [17]: 0
- Ratio [18]: 1
- Ratio [19]: 0
- Ratio [20]: 0
- Ratio [21]: 2
- Ratio [22]: 0
- Ratio [23]: 5
- Ratio [24]: 2
- Ratio [25]: 0
- Ratio [26]: 0
- Ratio [27]: 0
- Ratio [28]: 0
- Ratio [29]: 1
- Ratio [30]: 0
- Ratio [31]: 0
- Ratio [32]: 0

Compound: O=C1NC(=O)C(c2ccccc2)(c2ccccc2)N1 [PHENYTOIN]
- TPE [33]: 2
- ED50 [34]: inactive
- TPE [35]: 2 toxicity
